We go through 18 molecules from ChEMBL document CHEMBL4376838, “Discovery of Novel Celastrol Derivatives as Hsp90-Cdc37 Interaction Disruptors with Antitumor Activity” (J Med Chem, 2019).

The subject of experiment [1] is HOS. Briefly: Antiproliferative activity against human HOS cells assessed as inhibition of cell growth incubated for 48 hrs by MTT assay. It is filed as functional, cell-based. The essentials:
(§1)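 MTT read-out. Cells seeded at 5.0 × 10⁴ cells/ml and cultured 24 h, then exposed to the drug over a range of concentrations for 48 h, with matching DMSO as control. MTT (5 mg/ml) added for 4 h, supernatant removed, formazan dissolved in DMSO, OD read at 570 nm. Run in triplicate, mean ± SD (n = 3).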
Background: Tetrazolium assays rely on reduction of a dye to a coloured formazan, in cell work by metabolically active cells.

Experiment [2] deals with HepG2. The experiment in a line: Antiproliferative activity against human HepG2 cells assessed as inhibition of cell growth incubated for 48 hrs by MTT assay. It counts as functional, cell-based. Particulars: HepG2, 48 h. The essentials: as §1
Experiment [3] concerns MCF7. The experiment in a line: Antiproliferative activity against human MCF7 cells assessed as inhibition of cell growth incubated for 48 hrs by MTT assay. It is filed as functional, cell-based. Particulars: MCF7, 48 h. A digest of the protocol: as §1
Experiment [4] has as its system A549. The experiment in a line: Antiproliferative activity against human A549 cells assessed as inhibition of cell growth incubated for 48 hrs by MTT assay. As to conditions: A549, 48 h. It is filed as functional, cell-based. A digest of the protocol: as §1
For experiment [5], the system named is A549. Briefly: Antiproliferative activity against human A549 cells assessed as inhibition of cell growth at 1.5 uM incubated for 48 hrs by MTT assay relative to control. It counts as functional. Particulars: A549, 48 h; for inhibition of growth at 1.5 µM: read-out: GI.
Experiment [6] deals with A549. The experiment in a line: Induction of apoptosis in human A549 cells assessed as early apoptotic cells at 1.2 uM incubated for 48 hrs by Annexin V-FITC and PI staining based flow cytometric analysis (reference value: 0.5%). It is filed as functional. The essentials:
(§2)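 A549 cells (4×10^5 per 6 cm dish) cultured 24 h, then treated 48 h with compound or DMSO. Cells gently harvested, washed twice in cold PBS, resuspended in binding buffer with Annexin V and PI, stained 15 min at room temperature in the dark, analysed by flow cytometry. Mean ± SD, n = 3.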

Experiment [7] addresses T1, Hsp90 co-chaperone Cdc37 (Homo sapiens) (UniProt Q16543).
T1 sequence (whole entry): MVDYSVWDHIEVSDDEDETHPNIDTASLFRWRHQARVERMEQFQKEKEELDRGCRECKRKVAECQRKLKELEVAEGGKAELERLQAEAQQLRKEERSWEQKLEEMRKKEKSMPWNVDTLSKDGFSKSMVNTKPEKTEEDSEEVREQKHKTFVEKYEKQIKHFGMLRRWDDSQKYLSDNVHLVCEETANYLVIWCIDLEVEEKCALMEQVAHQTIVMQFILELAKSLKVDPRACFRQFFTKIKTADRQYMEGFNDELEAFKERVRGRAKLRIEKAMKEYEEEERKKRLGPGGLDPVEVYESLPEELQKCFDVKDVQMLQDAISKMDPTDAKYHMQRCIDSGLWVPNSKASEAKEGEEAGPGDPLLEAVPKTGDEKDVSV
The experiment in a line: Binding affinity to Cdc37 in human A549 cells assessed as inhibition of HSP90-Cdc37 interaction by measuring decrease in Akt phosphorylation level at 5 uM incubated for 12 hrs by Western blot analysis. It counts as cell-based. The essentials: (§3)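 A549 cells seeded 5×10^5 per 6 cm dish, grown 12 h, then exposed to compound or DMSO for 12 h. Lysates adjusted to 3 mg/ml protein (BCA), run on 10% SDS-PAGE, immunoblotted for p-Akt and Cdk4. Band levels quantified against Hsp90 loading control. Three separate experiments, mean ± SD.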
A general note: In western blotting, separated proteins are transferred to a membrane and probed.

Experiment [8] deals with A549. Briefly: Induction of apoptosis in human A549 cells assessed as viable cells at 1.2 uM incubated for 48 hrs by Annexin V-FITC and PI staining based flow cytometric analysis (reference value: 95.5%). It counts as functional. As to conditions: A549, 48 h, read-out: Activity. The essentials:
as §2

In experiment [9] the target is Heat shock protein HSP 90-alpha (Homo sapiens) (UniProt P07900). The experiment in a line: Inhibition of ATP binding to human HSP90 alpha at 5 to 10 uM preincubated for 30 mins followed by gamma phosphate-linked ATP sepharose addition and measured after 30 mins by ATP-binding sepharose assay based western blot analysis. A digest of the protocol:
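Purified human Hsp90α incubated on ice 30 min with compound or DMSO in 10 mM Tris-HCl pH 7.5, 50 mM KCl, 5 mM MgCl2, 2 mM DTT, 20 mM Na2MoO4, 0.01% NP-40. γ-phosphate-linked ATP-Sepharose then added, 30 min at 37 °C with frequent mixing. Resin washed and pelleted, bound Hsp90α detected by SDS-PAGE/Western blot.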

For experiment [10], the target named is T1, Hsp90 co-chaperone Cdc37 (Homo sapiens). Briefly: Binding affinity to Cdc37 in human A549 cells assessed as inhibition of HSP90-Cdc37 interaction by measuring decrease in CDK4 protein level at 5 uM incubated for 12 hrs by Western blot analysis. It counts as cell-based. The essentials: as §3
Experiment [11] deals with A549. The experiment in a line: Induction of apoptosis in human A549 cells assessed as late apoptotic cells at 1.2 uM incubated for 48 hrs by Annexin V-FITC and PI staining based flow cytometric analysis (reference value: 3.0%). It is filed as functional. A digest of the protocol:
as §2

The test system of experiment [12] is A549. Briefly: Induction of apoptosis in human A549 cells assessed as necrotic cells at 1.2 uM incubated for 48 hrs by Annexin V-FITC and PI staining based flow cytometric analysis (reference value: 1.0%). It is filed as functional. The essentials:
as §2

Experiment [13] has as its system A549. The experiment in a line: Antiproliferative activity against human A549 cells assessed as inhibition of cell growth at 0.5 uM incubated for 48 hrs by MTT assay relative to control. It counts as functional. As to conditions: A549, 48 h, read-out: GI.

Active and inactive are the calls of the source. No cut-off for these calls is given here.

As to `CC1=C(O)C(=O)C=C2C1=CC=C1[C@@]2(C)CC[C@@]2(C)[C@@H]3C[C@](C)(C(=O)OC/C=C/COC(=O)/C=C(\C#N)c4ccccc4)CC[C@]3(C)CC[C@]12C`, the IC50 (commonly the midpoint of a concentration-inhibition curve) in [1] was found to be 4780 nM; in experiment [2], 3450 nM; in [3] it was 2860 nM; in experiment [4], 3540 nM.
On to `COc1ccc(/C(C#N)=C/C(=O)OCCOC(=O)[C@]2(C)CC[C@]3(C)CC[C@]4(C)C5=CC=C6C(=CC(=O)C(O)=C6C)[C@]5(C)CC[C@@]4(C)[C@@H]3C2)cc1`, for which the inhibition of growth at 1.5 µM in [5] worked out at 48.1%. The IC50 was determined as 1140 nM in experiment [1], 970 nM in [2], 970 nM in experiment [3] and 1790 nM in experiment [4].
On to `COc1ccc(/C(C#N)=C/C(=O)OC/C=C/COC(=O)[C@]2(C)CC[C@]3(C)CC[C@]4(C)C5=CC=C6C(=CC(=O)C(O)=C6C)[C@]5(C)CC[C@@]4(C)[C@@H]3C2)cc1`, for which the half-maximal inhibitory concentration (IC50) in experiment [1] worked out at 1790 nM; in experiment [2], 2710 nM; in [3] it was 1440 nM; in experiment [4], 1340 nM.
For `CC1=C(O)C(=O)C=C2C1=CC=C1[C@@]2(C)CC[C@@]2(C)[C@@H]3C[C@](C)(C(=O)OC/C=C/COC(=O)/C=C(\C#N)c4ccc(F)cc4)CC[C@]3(C)CC[C@]12C`, the half-maximal inhibitory concentration (IC50) in experiment [1] was found to be 1330 nM; in [2], 2740 nM; in experiment [3], 1110 nM; in experiment [4], 1840 nM.
For `COC(=O)[C@]12CCC(C)(C)C[C@H]1[C@H]1C(=O)C=C3[C@@]4(C)C=C(C#N)C(=O)C(C)(C)[C@@H]4CC[C@@]3(C)[C@]1(C)CC2` [BARDOXOLONE METHYL], in that order: 660 nM, 520 nM, 850 nM and 520 nM.
Consider `CC1=C(O)C(=O)C=C2C1=CC=C1[C@@]2(C)CC[C@@]2(C)[C@@H]3C[C@](C)(C(=O)OCCOC(=O)/C=C(\C#N)c4ccccc4)CC[C@]3(C)CC[C@]12C`, for which, in experiment [5], the inhibition of growth at 1.5 µM worked out at 59.6%. Moreover, the IC50 in experiment [1] came to 540 nM; in experiment [2] it was 650 nM; in [3], 700 nM; in experiment [4], 1020 nM.
Regarding `CC1=C(O)C(=O)C=C2C1=CC=C1[C@@]2(C)CC[C@@]2(C)[C@@H]3C[C@](C)(C(=O)O)CC[C@]3(C)CC[C@]12C` [CELASTROL], the Activity is 7.5% in experiment [6], 15.6% in [11] and 3.9% in experiment [12]. For the same molecule, the inhibition entry in experiment [7] and in experiment [10] was “Active” in each case. Further, in experiment [8], the viability at 1.2 µM worked out at 73%. For the same molecule, in experiment [9], the inhibition (in general, the relative decrease from the control value, in per cent) was “inactive”. Moreover, the inhibition at 1.5 µM in experiment [5] was determined as 48%. In addition, the 50% inhibitory concentration (IC50) in [1] turned out to be 1460 nM; in [2], 3180 nM; in experiment [3] it was 2040 nM; in [4] it was 1480 nM.
In the case of `CC1=C(O)C(=O)C=C2C1=CC=C1[C@@]2(C)CC[C@@]2(C)[C@@H]3C[C@](C)(C(=O)OCCCCOC(=O)/C(C#N)=C/c4ccc(F)cc4)CC[C@]3(C)CC[C@]12C`, in experiment [5], the inhibition of growth at 1.5 µM is 19%.
Turning to `CC1=C(O)C(=O)C=C2C1=CC=C1[C@@]2(C)CC[C@@]2(C)[C@@H]3C[C@](C)(C(=O)OCCOC(=O)/C=C/c4ccccc4)CC[C@]3(C)CC[C@]12C`, the inhibition of growth at 1.5 µM in [5] was found to be 23%.
For the molecule `COc1ccc(/C(C#N)=C/C(=O)OCCCOC(=O)[C@]2(C)CC[C@]3(C)CC[C@]4(C)C5=CC=C6C(=CC(=O)C(O)=C6C)[C@]5(C)CC[C@@]4(C)[C@@H]3C2)cc1`, the inhibition of growth at 1.5 µM in experiment [5] turned out to be 53.4%. Besides, the IC50 in experiment [1] was determined as 1750 nM; in experiment [2] it was 1270 nM; in experiment [3], 1100 nM; in [4], 1090 nM.
In the case of `CC1=C(O)C(=O)C=C2C1=CC=C1[C@@]2(C)CC[C@@]2(C)[C@@H]3C[C@](C)(C(=O)OCCCCOC(=O)/C=C(\C#N)c4ccc(C)cc4)CC[C@]3(C)CC[C@]12C`, the inhibition of growth at 1.5 µM in experiment [5] worked out at 9.74%.
With `CC1=C(O)C(=O)C=C2C1=CC=C1[C@@]2(C)CC[C@@]2(C)[C@@H]3C[C@](C)(C(=O)OCCCOC(=O)/C=C(\C#N)c4ccccc4)CC[C@]3(C)CC[C@]12C`, the inhibition of growth at 1.5 µM in [5] came out at 53.7%. Besides, the IC50 is 450 nM in [1], 760 nM in experiment [2], 980 nM in experiment [3] and 1410 nM in experiment [4].
Consider `CC1=C(O)C(=O)C=C2C1=CC=C1[C@@]2(C)CC[C@@]2(C)[C@@H]3C[C@](C)(C(=O)OCCOC(=O)/C=C(\C#N)c4ccc(F)cc4)CC[C@]3(C)CC[C@]12C`, for which the inhibition of growth at 1.5 µM in [5] turned out to be 65.9%. Further, the IC50 in experiment [1] was 2180 nM; in experiment [2] it was 3890 nM; in experiment [3], 2350 nM; in experiment [4], 1020 nM.
Regarding `COC(=O)CSC1C=C2C(C)(CC[C@@]3(C)[C@@H]4C[C@](C)(C(=O)OCCCOC(=O)/C=C(\C#N)c5ccc(F)cc5)CC[C@]4(C)CC[C@]23C)c2cc(OC(C)=O)c(OC(C)=O)c(C)c21` (single isomer, unassigned), the inhibition of growth at 0.5 µM in experiment [13] turned out to be 20.5%.
As to `CC1=C(O)C(=O)C=C2C1=CC=C1[C@@]2(C)CC[C@@]2(C)[C@@H]3C[C@](C)(C(=O)OCCCOC(=O)/C=C/c4ccc(F)cc4)CC[C@]3(C)CC[C@]12C`, the inhibition of growth at 1.5 µM in experiment [5] turned out to be 37.6%.
With `COc1ccc(/C=C(\C#N)C(=O)OCCOC(=O)[C@]2(C)CC[C@]3(C)CC[C@]4(C)C5=CC=C6C(=CC(=O)C(O)=C6C)[C@]5(C)CC[C@@]4(C)[C@@H]3C2)cc1`, in experiment [5], the inhibition of growth at 1.5 µM was 16.6%.
Still for that read-out and setting: the figure for `CC1=C(O)C(=O)C=C2C1=CC=C1[C@@]2(C)CC[C@@]2(C)[C@@H]3C[C@](C)(C(=O)OCCOC(=O)/C(C#N)=C/c4ccc(F)cc4)CC[C@]3(C)CC[C@]12C` is 26.1%; for `CC1=C(O)C(=O)C=C2C1=CC=C1[C@@]2(C)CC[C@@]2(C)[C@@H]3C[C@](C)(C(=O)OCCCCOC(=O)/C=C(\C#N)c4ccccc4)CC[C@]3(C)CC[C@]12C` it is 3.19%.
